Source: ChEMBL document CHEMBL1139873, “Bispyridinium dienes: histone deacetylase inhibitors with selective activities” (J Med Chem, 2007)
Calls of active or inactive are those of the source. The calls are words filed in the database; no cut-off is given here.

Experiments:
U-937 [1] = test: Effect on alpha tubulin acetylation in U937 cells at 5 uM after 24 hrs by Western blot analysis; assay type: functional, cell-based; conditions: Homo sapiens
U-937 [2] = test: Effect on alpha tubulin acetylation in U937 cells at 1 uM after 24 hrs by Western blot analysis; assay type: functional, cell-based; conditions: Homo sapiens
U-937 [3] = test: Increase in histone H3 acetylation in U937 cells at 5 uM after 24 hrs by Western blot analysis; assay type: cell-based; conditions: Homo sapiens
U-937 [4] = test: Induction of apoptosis in U937 cells after 30 hrs by FACS analysis; assay type: functional, cell-based; conditions: Homo sapiens
Method in brief: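 U937 cells in supplemented RPMI were exposed 30 h to compounds dissolved in DMSO (1 or 5 µM). Apoptosis was scored by flow cytometry as the percentage of active caspase 3-positive cells, as the mean of independent duplicates.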

U-937 [5] = test: Effect on granulocyte differentiation in U937 cells assessed as CD11c expression after 30 hrs; assay type: functional, Homo sapiens
Method in brief: (§1)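 U937 cells were stained with phycoerythrine-conjugated anti-CD11c for 30 min at 4 °C in the dark, with PE-mouse IgG1 as the staining control. Cells were washed in PBS, taken up in PBS with 0.25 µg/mL propidium iodide and analysed by FACS. PI-positive cells were excluded.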

Histone deacetylase 1 [6] = biological target: T1, Histone deacetylase 1 (Homo sapiens, UniProt Q13547); test: Inhibition of HDAC1
Method in brief: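 Purified recombinant HDAC1 was incubated with the acetyl-lysine Fluor de Lys substrate, with or without inhibitor. Developer then released a fluorophore, read by fluorimetry. Four scalar concentrations were tested in quadruplicate to derive the IC50.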

Histone deacetylase 1 [7] = biological target: T1, Histone deacetylase 1; test: Inhibition of HDAC1 at 5 uM
U-937 [8] = test: Effect on granulocyte differentiation in U937 cells assessed as CD11c expression at 5 uM after 30 hrs; assay type: functional, cell-based; conditions: Homo sapiens; method in brief: as §1
Histone deacetylase 4 = Histone deacetylase 4 (Homo sapiens, UniProt P56524); test: Inhibition of HDAC4
Method in brief: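 HDAC4 catalytic fragment (aa 627-1085, C-terminal GST tag, baculovirus-expressed) was used at 2 µg per assay with 1-2 h enzymatic incubation in the fluorimetric deacetylase assay. Four scalar concentrations were tested in quadruplicate, and the IC50 was calculated from fluorescence.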

U-937 [9] = test: Effect on cell cycle analysis in U937 cells assessed as accumulation at G1 phase after 30 hrs; assay type: functional, cell-based; conditions: Homo sapiens
Method in brief: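 U937 cells grown in RPMI with 10% FCS, antibiotics, 10 mM HEPES and 2 mM glutamine at 200 000 cells/mL, then treated 30 h with compounds in DMSO (1 or 5 µM). 2.5 × 10⁵ cells in hypotonic buffer (0.1% Triton X-100, 0.1% sodium citrate, 50 µg/mL propidium iodide, RNAse A), 30 min in the dark. DNA content by flow cytometry; run at least twice.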

T1 sequence (Q13547 whole entry): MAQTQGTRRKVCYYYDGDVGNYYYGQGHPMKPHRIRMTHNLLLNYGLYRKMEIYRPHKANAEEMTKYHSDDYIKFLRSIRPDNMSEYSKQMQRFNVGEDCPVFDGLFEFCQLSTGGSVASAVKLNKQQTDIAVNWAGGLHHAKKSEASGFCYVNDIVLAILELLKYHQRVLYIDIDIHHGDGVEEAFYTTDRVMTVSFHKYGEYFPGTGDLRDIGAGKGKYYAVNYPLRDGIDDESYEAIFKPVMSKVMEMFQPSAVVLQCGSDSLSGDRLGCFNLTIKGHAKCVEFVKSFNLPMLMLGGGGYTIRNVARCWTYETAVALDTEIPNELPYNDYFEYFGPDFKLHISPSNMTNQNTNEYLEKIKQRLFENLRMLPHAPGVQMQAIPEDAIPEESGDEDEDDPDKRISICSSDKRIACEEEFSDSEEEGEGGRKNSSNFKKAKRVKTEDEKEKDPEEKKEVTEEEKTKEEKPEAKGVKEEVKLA
Histone deacetylase 4, sequence (P56524 whole entry, the tested form may be a part): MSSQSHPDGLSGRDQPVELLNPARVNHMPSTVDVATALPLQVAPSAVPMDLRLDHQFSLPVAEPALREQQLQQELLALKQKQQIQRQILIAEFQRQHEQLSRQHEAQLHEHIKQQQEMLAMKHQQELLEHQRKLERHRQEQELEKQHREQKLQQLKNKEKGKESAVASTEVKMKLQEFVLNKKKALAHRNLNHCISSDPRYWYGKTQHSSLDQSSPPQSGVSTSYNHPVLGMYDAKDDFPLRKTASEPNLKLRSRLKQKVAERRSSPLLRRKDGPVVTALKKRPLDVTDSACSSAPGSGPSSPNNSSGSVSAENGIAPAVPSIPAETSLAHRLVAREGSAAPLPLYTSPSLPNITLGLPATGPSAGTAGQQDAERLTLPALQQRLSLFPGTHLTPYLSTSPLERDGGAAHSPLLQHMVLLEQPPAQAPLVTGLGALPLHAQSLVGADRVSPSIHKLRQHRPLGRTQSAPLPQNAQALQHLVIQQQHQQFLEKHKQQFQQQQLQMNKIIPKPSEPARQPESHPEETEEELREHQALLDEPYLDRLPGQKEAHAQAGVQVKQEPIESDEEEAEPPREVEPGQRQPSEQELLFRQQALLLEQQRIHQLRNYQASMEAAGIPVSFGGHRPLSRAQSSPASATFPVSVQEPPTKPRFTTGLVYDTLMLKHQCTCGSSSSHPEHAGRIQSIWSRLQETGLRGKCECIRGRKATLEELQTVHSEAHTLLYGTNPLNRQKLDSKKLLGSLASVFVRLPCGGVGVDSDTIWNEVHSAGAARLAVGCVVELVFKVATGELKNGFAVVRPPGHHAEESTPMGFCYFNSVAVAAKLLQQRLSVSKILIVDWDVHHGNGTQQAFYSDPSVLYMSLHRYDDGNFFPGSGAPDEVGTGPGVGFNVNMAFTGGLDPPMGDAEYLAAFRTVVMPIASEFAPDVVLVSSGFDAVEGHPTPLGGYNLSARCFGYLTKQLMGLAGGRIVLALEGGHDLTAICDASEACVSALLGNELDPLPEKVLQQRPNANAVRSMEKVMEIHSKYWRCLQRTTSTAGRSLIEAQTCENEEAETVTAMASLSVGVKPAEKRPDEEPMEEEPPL

SMILES | Activity (U-937 [1]) | Activity (U-937 [2]) | Activity (U-937 [3]) | Activity (U-937 [4]) | Activity (U-937 [5]) [%] | IC50 (Histone deacetylase 1 [6]) [nM] | Activity (Histone deacetylase 1 [7]) | Activity (U-937 [8]) | IC50 (Histone deacetylase 4) [nM] | Activity (U-937 [9])
c1cc2c[n+](c1)CCCCCCCCCCCCCCc1ccc[n+](c1)CCCCCCCCCCCCC2 | inactive | inactive | – | – | – | – | – | – | – | –
c1cc2c[n+](c1)CCCCCCCCCCCCCCc1ccc[n+](c1)CCCCCCCCCCCC2 | inactive | inactive | – | – | – | – | – | – | – | –
C=CCCCCCCc1ccc[n+](CCCCCCCCCCCCCc2ccc[n+](CCCCCCC=C)c2)c1 | inactive | inactive | Active | Active | – | – | – | – | – | –
C=CCCCCCCc1ccc[n+](CCCCCCCCCCCCc2ccc[n+](CCCCCCC=C)c2)c1.[Cl-].[I-] | inactive | inactive | Active | Active | 30 | – | – | – | – | –
C=CCCCCCC[n+]1cccc(CCCCCCCCCCCCC[n+]2cccc(CCCCC=C)c2)c1 | inactive | inactive | Active | Active | – | – | – | – | – | –
C=CCCCCCC[n+]1cccc(CCCCCCCCCCCC[n+]2cccc(CCCCC=C)c2)c1.[Cl-].[I-] | inactive | inactive | Active | Active | 30 | 530 | Active | Active | > 200000 | –
Nc1ccccc1NC(=O)c1ccc(CNC(=O)OCc2cccnc2)cc1 | inactive | inactive | Active | – | – | – | – | – | – | –
C=CCCCCCC[n+]1cccc(CCCCCCCCCCCCC[n+]2cccc(CCCC=C)c2)c1.[Cl-].[I-] | inactive | inactive | Active | Active | 30 | – | – | – | – | –
c1cc2c[n+](c1)CCCCCCCCCCCCCc1ccc[n+](c1)CCCCCCCCCCC2 | inactive | inactive | Active | – | – | – | – | – | – | –
c1cc2c[n+](c1)CCCCCCCCCCCCc1ccc[n+](c1)CCCCCCCCCCCC2 | inactive | inactive | – | – | – | – | – | – | – | –
c1cc2c[n+](c1)CCCCCCCCCCCCc1ccc[n+](c1)CCCCCCCCCCC2 | inactive | inactive | – | – | – | – | – | – | – | –
c1cc2c[n+](c1)CCCCCCCCCCCCCc1ccc[n+](c1)CCCCCCCCCCCC2 | inactive | inactive | Active | – | – | – | – | – | – | –
C=CCCCCCC[n+]1cccc(CCCCCCCCCCCC[n+]2cccc(CCCC=C)c2)c1.[Cl-].[I-] | inactive | inactive | Active | Active | 30 | 1880 | – | – | 540 | Active
O=C(CCCCCCC(=O)Nc1ccccc1)NO | inactive | inactive | Active | – | – | – | – | – | – | –
